Screening results from PubChem BioAssay.
A selection: hits, their analogues and other compounds. The true share with any hit is near 2.3%.
TRPC4 act – activators of mouse TRPC4 channel, primary screen, Fluo4 calcium, HEK293 TRPC4beta/mu-opioid cells. Short transient receptor potential channel 4 (Mus musculus), Q9QUQ5. AID 2237, 2010. B-score at 10 µM. Fluo4 calcium fluorescence; active compounds read high. 0.49% of 310,000 active;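 active means B-score above 5 SD of library B-scores, and initial fluorescence ratio not above library mean plus 5 SD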;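 further: positive B-score marks a calcium rise read as TRPC4 activation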
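System: HEK293 cells stably co-expressing mouse TRPC4beta and mu-opioid receptor; Schedule: Fluo4 dye loading 45 min at room temperature, 110 s recording; Detection: Fluo4 fluorescence, kinetic; Evaluation: B-scored integrated calcium fluorescence ratio; Controls: buffer (low) and maximal DAMGO (high).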
TRPC6 inh – mouse TRPC6 channel inhibitors, primary screen, cell-based, HEK293, membrane potential dye; Short transient receptor potential channel 6 (Mus musculus), Q61143; ACh-evoked depolarization; active compounds read low; B-score at 10 µM; 1.1% of 310,000 active;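 active means B-score under library mean minus 3 SD, initial fluorescence not abnormally high, positive integrated signal ratio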;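 further: B-score derived from integrated fluorescence ratio over the kinetic read; more negative B-score means stronger inhibition of depolarization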
Target sequence (Q61143 whole entry, looked up): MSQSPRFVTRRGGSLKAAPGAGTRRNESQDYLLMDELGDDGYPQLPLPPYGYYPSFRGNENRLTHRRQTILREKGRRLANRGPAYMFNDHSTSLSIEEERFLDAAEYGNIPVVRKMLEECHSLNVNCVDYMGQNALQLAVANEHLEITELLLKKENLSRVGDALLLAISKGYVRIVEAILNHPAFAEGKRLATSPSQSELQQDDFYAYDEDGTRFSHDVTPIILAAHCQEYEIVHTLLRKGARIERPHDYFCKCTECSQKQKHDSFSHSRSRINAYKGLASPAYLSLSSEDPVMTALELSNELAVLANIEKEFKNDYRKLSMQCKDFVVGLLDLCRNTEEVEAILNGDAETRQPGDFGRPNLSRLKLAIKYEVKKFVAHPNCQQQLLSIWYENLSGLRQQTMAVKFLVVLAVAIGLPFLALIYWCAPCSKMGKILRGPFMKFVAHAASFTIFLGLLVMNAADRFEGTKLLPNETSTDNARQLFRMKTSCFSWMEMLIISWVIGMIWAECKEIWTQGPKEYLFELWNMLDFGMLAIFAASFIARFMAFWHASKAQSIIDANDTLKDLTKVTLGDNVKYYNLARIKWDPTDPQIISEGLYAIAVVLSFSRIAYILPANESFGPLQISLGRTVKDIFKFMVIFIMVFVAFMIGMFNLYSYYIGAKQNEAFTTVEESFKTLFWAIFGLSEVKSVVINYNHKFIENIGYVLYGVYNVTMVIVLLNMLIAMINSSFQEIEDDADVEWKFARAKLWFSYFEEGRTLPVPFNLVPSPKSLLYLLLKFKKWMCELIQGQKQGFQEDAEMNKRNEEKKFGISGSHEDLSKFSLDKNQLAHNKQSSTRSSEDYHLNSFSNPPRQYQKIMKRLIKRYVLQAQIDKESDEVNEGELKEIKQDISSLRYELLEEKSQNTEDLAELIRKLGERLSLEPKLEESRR
TRPC4 block – inhibitors of mouse TRPC4 channel, primary screen, Fluo4 calcium, HEK293 TRPC4beta/mu-opioid cells; Short transient receptor potential channel 4 (Mus musculus), Q9QUQ5; DAMGO-evoked Fluo4 calcium flux; active compounds read low; B-score at 10 µM; 0.39% of 300,000 active;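 active means B-score over 3 SD under the library average, no early fluorescence shift, positive overall ratio signal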
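Assay system – HEK293 line stably carrying TRPC4beta and mu-opioid receptor · Doses – single dose · Detection – Fluo4 calcium-dye fluorescence, kinetic read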
TRPC4 potent – positive allosteric modulators of TRPC4, primary screen, cell-based, mouse TRPC4beta, HEK293 mu-opioid, Fluo-4 calcium; Short transient receptor potential channel 4 (Mus musculus), Q9QUQ5; DAMGO EC20, Fluo-4 Ca2+ flux; active compounds read high; B-score at 10 µM; 0.42% of 310,000 active; AID 2227, 2009;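 active means B-score of calcium response area above 5 SD of library B-scores, with initial fluorescence ratio within 5 SD of library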;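 further: B-score of integrated fluorescence ratio over time as area under calcium response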
TRPC6 act – mouse TRPC6 channel activators, primary screen, cell-based, HEK293, membrane potential dye. HEK293-TRPC6 membrane potential dye fluorescence; active compounds read high. B-score at 10 µM. 0.13% of 310,000 active. AID 2550, 2010;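 active means B-score of the integrated fluorescence ratio above library mean plus 3 SD, and starting fluorescence ratio within library mean plus 5 SD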;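 further: higher score means more depolarization so channel activation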
Starred values were filed as active, the others as inactive; i = inactive.

SMILES	TRPC4 act	TRPC6 inh	TRPC4 block	TRPC4 potent	TRPC6 act
CCCn1c(C(O)c2ccc(OC)c(OC)c2)nc2ccccc21 (centres undefined)	i	i	i	i	i
Cc1cc(C(C)(C)C)c(O)c(C)c1CC1=NCCN1	i	i	i	17*	i
O=C(Nc1nc(N2C(=O)c3ccccc3C2=O)n(-c2ccccc2)n1)c1ccc(Cl)cc1	47*	i	-6*	i	i
CC(=O)n1cc([C@H]2C=C(C(=O)NCc3ccccc3)O[C@@H](OCc3ccc(CO)cc3)C2)c2ccccc21	244*	i	i	i	i
Cc1ccc(NCc2nnc(SCC(=O)NNC(=O)Cc3ccccc3)n2C)cc1	i	i	i	i	i
CC(=O)/C=C1/C(=O)Nc2ccccc21	i	i	-5*	i	i
Cc1cccc(N/C(N)=N/c2nc(C)cc(C)n2)c1	i	i	i	i	i
Cc1cccc(C)c1OCCCCN1CCCCC1	i	i	i	i	i
COc1cc2c(cc1NC(=O)C(C)Sc1ccc(NC(C)=O)cc1)oc1ccccc12 (centres undefined)	i	i	i	11*	i
COc1ccccc1C(=O)NCCC(=O)NCC(c1ccc(F)cc1)N1CCOCC1 (centres undefined)	i	i	i	i	i
CCOc1ccc(C(=O)NCC(c2cccs2)N(C)C)cc1 (centres undefined)	50*	i	i	i	i
Clc1ccc(CONc2ncnc3nonc23)c(Cl)c1	i	i	i	30*	i
CCCC1NC(C(=O)O)Cc2c1[nH]c1ccccc21 (centres undefined)	i	i	-6*	i	i
O=c1[nH]cc(S(=O)(=O)NCc2ccccc2)c(=O)[nH]1	i	i	i	i	i
COc1ccc(NC(=O)c2ccc(F)c(F)c2)c2ccccc12	i	i	i	i	i
CN(C)c1ccc(NC(=S)N2CCN(c3ncc(C(F)(F)F)cc3Cl)CC2)cc1	127*	i	i	i	i
COc1ccc(CCNc2ccc(C(CC(N)=O)NC(=O)c3cc(OC)ccc3OC)cc2[N+](=O)[O-])cc1 (centres undefined)	i	i	i	i	i
COc1ccccc1C1(CCNC(C)c2cccs2)CCOC(C(C)C)C1 (centres undefined)	77*	i	i	i	i
CNc1c([N+](=O)[O-])cnn1-c1cccc(Cl)n1	i	i	i	i	i
CCC(=O)OCc1cc(=O)oc2ccc3ccccc3c12	i	i	i	i	i
O=C(COc1cccc(Cl)c1)NNC(=S)Nc1ccccc1	i	i	i	i	i
CCCN(CCC)CCNC(=O)C1CCN(Cc2nc(-c3ccc(Cl)cc3)oc2C)CC1	i	-7.2*	i	i	i
Cc1ccc(S(=O)(=O)Nc2ccc(S(=O)(=O)N3CCOCC3)cc2)cc1[N+](=O)[O-]	i	i	i	i	i
Cc1nc(Cl)c(Cl)n1CCOc1ccccc1	i	i	-8*	i	i
COc1ccc(CCNCC(O)COc2ccc(OC)cc2C(C)(C)C)cc1 (centres undefined)	i	i	i	16*	i
SMILES	TRPC4 act	TRPC6 inh	TRPC4 block	TRPC4 potent	TRPC6 act
COc1cc(C(=O)NCC(c2cccs2)N(C)C)cc(Cl)c1OC(C)C (centres undefined)	63*	i	i	i	i
COc1ccccc1-c1cc(-c2ccccc2)nc(=O)[nH]1	i	i	i	21*	i
O=C(c1ccc(-c2ccccc2Cl)o1)N1CCN(S(=O)(=O)c2cccs2)CC1	i	i	i	i	i
Cn1c(-c2ccc3c(c2)OCO3)cnc1NC(=O)CCC(=O)NCCc1ccccc1	i	i	i	i	i
COc1ccc(N2CCN(C(=O)c3cccc(NC(=O)c4ccco4)c3)CC2)cc1	i	i	i	i	i
COc1ccc(N2CCN(C(=O)CCc3nnc4ccc(N5CCCC5)nn34)CC2)cc1	i	i	i	i	i
O=C(Cc1ccc(Cl)cc1)NNC(=S)NC(=O)c1cccs1	107*	i	i	i	i
COc1cccc(CN2CCN(C(=O)c3ccco3)CC2)c1	i	i	i	i	i
O=c1oc2ccc(Cl)cc2cc1-c1ccccc1	i	i	i	i	i
O=C(Nc1ccc(Oc2c(F)c(F)c(F)c(F)c2F)cc1)OC1CCN2Cc3ccccc3N=C12 (centres undefined)	i	i	i	i	i
Cn1nnnc1SCC(=O)Nc1cc(S(=O)(=O)N2CCCC2)ccc1Cl	i	i	i	i	i
CSc1cccc(NC(=O)N2CCN(C)CC2)c1	i	i	i	28*	i
CCOC(=O)C(CCCCCOc1ccccc1[N+](=O)[O-])C(=O)OCC	i	i	-6*	i	i
COc1ccccc1Nc1nc2ccccc2[nH]1	i	i	i	i	i
COc1ccc(S(=O)(=O)NC2CCCC2)c(Cl)c1Cl	i	i	i	11*	i
Cc1noc(C)c1COc1cccc(C(=O)NC(C)(C)C)c1	i	i	i	i	i
CCCN(CC(=O)Nc1ccccc1Br)CC(=O)Nc1ccc(F)c(F)c1F	i	i	i	12*	i
COc1ccccc1N(C(=O)c1snc(C(N)=O)c1N)C(C(=O)NCc1ccccc1)c1ccc(C)o1 (centres undefined)	i	i	-6*	i	i
CCOC(=O)C1CCCN(S(=O)(=O)CCNC(=O)c2ccc(F)cc2)C1 (centres undefined)	i	i	i	i	i
O=C(Nc1cccc([N+](=O)[O-])c1)c1ccc(N2CCCC2=O)cc1	i	i	i	i	i
O=C(NCc1ccc2c(c1)OCO2)c1ccc2c(c1)S(=O)(=O)c1ccccc1C2=O	i	i	i	i	i
CCCc1cc(-c2n[nH]c(=S)n2CC(C)C)cs1	i	i	i	13*	i
